# Test results published in ChEMBL document CHEMBL1129050, “Correlation of anti-HIV potency with lipophilicity in a series of cosalane analogs having normal alkenyl and phosphodiester chains as cholestane replacements” (J Med Chem, 1996).
# Legend:
# CEM-SS [1] = experiment: Effective concentration against HIV-1RF induced cytopathicity in CEM-SS cells; assay type: functional, cell-based; settings: Homo sapiens
# Outline: (§1)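 CEM-SS cells (5000/well) infected with thawed HIV-1 RF stock at MOI 0.01 in the presence of serially diluted compound (as ammonium salts); 37 °C, 5% CO₂, 6 days. Supernatant assayed for RT activity, p24 and/or infectious virus; cell protection from cytopathic effect read by XTT. EC₅₀ averaged from at least two determinations; compounds tested up to […].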
# CEM-SS [2] = experiment: Cytotoxic concentration against mock-infected CEM-SS cells; assay type: functional, cell-based; settings: Homo sapiens
# Outline: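 Uninfected (mock-infected) CEM-SS cells, exponentially growing, seeded at 5000 cells/well with serially diluted compound (tested as ammonium salts) in complete medium; 37 °C, 5% CO₂, 6 days. Growth/viability by XTT assay; IC₅₀ = 50% cytotoxic concentration, averaged from at least two determinations.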
# CEM-SS [3] = experiment: Effective concentration against HIV-1RF induced cytopathicity in CEM-SS cells; No antiviral uM; assay type: functional, cell-based, Homo sapiens; outline: as §1
# CEM-SS [4] = experiment: Effective concentration against HIV-1RF induced cytopathicity in CEM-SS cells; No antiviral activity was observed at concentrations uM; assay type: functional, cell-based, Homo sapiens; outline: as §1
EC50 (CEM-SS [1]) [µM],EC50 (CEM-SS [3]),EC50 (CEM-SS [4]),SMILES,IC50 (CEM-SS [2]) [µM]
329,–,–,O=C(O)c1cc(Cc2cc(Cl)c(O)c(C(=O)O)c2)cc(Cl)c1O,> 364
–,Not Active,–,O=C(O)c1cc(C(=CCC23CC4CC(CC(C4)C2)C3)c2cc(Cl)c(O)c(C(=O)O)c2)cc(Cl)c1O,105
19.8,–,–,CCCCCCCCCCCCCCCC=C(c1cc(Cl)c(O)c(C(=O)O)c1)c1cc(Cl)c(O)c(C(=O)O)c1,> 35
–,Not Active,–,CCCCCCCCCCCCCCCCOP(=O)(O)OCCC=C(c1cc(Cl)c(O)c(C(=O)O)c1)c1cc(Cl)c(O)c(C(=O)O)c1,84
43.2,–,–,CCCCCCCCCC=C(c1cc(Cl)c(O)c(C(=O)O)c1)c1cc(Cl)c(O)c(C(=O)O)c1,> 49
–,–,Not Active,CCCCCC=C(c1cc(Cl)c(O)c(C(=O)O)c1)c1cc(Cl)c(O)c(C(=O)O)c1,> 95
–,Not Active,–,CCCCCCCCCCCCCCOP(=O)(O)OCCC=C(c1cc(Cl)c(O)c(C(=O)O)c1)c1cc(Cl)c(O)c(C(=O)O)c1,101

# More lines, now with the values behind:
SMILES,EC50 (CEM-SS [1]) [µM],EC50 (CEM-SS [3]),EC50 (CEM-SS [4]),IC50 (CEM-SS [2]) [µM]
CCCCCCCCCCCCCCCCCCOP(=O)(O)OCCC=C(c1cc(Cl)c(O)c(C(=O)O)c1)c1cc(Cl)c(O)c(C(=O)O)c1,–,Not Active,–,74
CCCCCCCC/C=C\CCCCCCCCOP(=O)(O)OCCC=C(c1cc(Cl)c(O)c(C(=O)O)c1)c1cc(Cl)c(O)c(C(=O)O)c1,49,–,–,61.3
CCCCC/C=C\C/C=C\CCCCCCCCOP(=O)(O)OCCC=C(c1cc(Cl)c(O)c(C(=O)O)c1)c1cc(Cl)c(O)c(C(=O)O)c1,51.8,–,–,86
CC(C)CCCC(C)[C@H]1CC[C@H]2[C@@H]3CCC4C[C@@H](CCC=C(c5cc(Cl)c(O)c(C(=O)O)c5)c5cc(Cl)c(O)c(C(=O)O)c5)CC[C@]4(C)[C@H]3CC[C@]12C (some centres undefined),3,–,–,> 300
CCCCCCCCCCCCCCCCCCCCCCCCCCCCCC=C(c1cc(Cl)c(O)c(C(=O)O)c1)c1cc(Cl)c(O)c(C(=O)O)c1,13.1,–,–,> 220
